Results: publication PMC8635173 (Chemical Science, 2021)
Where two headings read alike, the source gives them in different places.

Columns and labels:
[1] = tested on: MDA-MB-231 triple-negative breast cancer carcinoma; test: Anti-proliferative NBB assay; format: cell-based, human; conditions: read-out: IC50 MDA-MB-231; 72 h
A2780 ovarian carcinoma = test: Anti-proliferative NBB assay; format: cell-based, human; conditions: read-out: IC50 A2780; 72 h
[2] = tested on: CCD-19Lu normal lung fibroblast; test: Anti-proliferative NBB assay; format: cell-based, human; conditions: read-out: IC50 CCD-19Lu; 72 h
NCI-H460 cells [3] = test: Lysosomal integrity; format: cell-based, human; conditions: 10 µM, 24 h
Procedure, shortened: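 NCI-H460 cells were exposed to test compound (10 μM) for 24 h and then stained. Stains were acridine orange (10 μM), LysoTracker Deep Red with MitoTracker Green (50 nM), and pepstatin A–BODIPY FL conjugate (1 μM) co-stained with LysoTracker Deep Red. Imaging was by confocal microscopy, checking vesicular staining loss and cytosolic probe leakage against vehicle.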

LC3 (LC3-II) = test: Immunoblotting of autophagy marker LC3; format: cell-based, human; conditions: Western blotting; 1a 0-30 µM 6 h or 10 µM 6-24 h; cisplatin 0-20 µM 6 h
[4] = tested on: PLC primary liver carcinoma; test: Anti-proliferative NBB assay; format: cell-based, human; conditions: read-out: IC50 PLC; 72 h
[5] = tested on: NCI-H460 non-small cell lung carcinoma; test: Anti-proliferative NBB assay; format: cell-based, human; conditions: read-out: IC50 NCI-H460; 72 h
NCI-H460 cells [6] = test: Annexin V-FITC/PI double staining, flow cytometry; format: cell-based, human; conditions: 20 µM, 72 h
NCI-H460 cells [7] = test: Cell cycle analysis by flow cytometry; format: cell-based, human; conditions: 10 µM
[8] = tested on: HCT116 colorectal carcinoma; test: Anti-proliferative NBB assay; format: cell-based, human; conditions: read-out: IC50 HCT116; 72 h
NCI-H460 cells [9] = test: Mitochondrial depolarization assay; format: cell-based, human; conditions: 10 µM, 24 h, relative to vehicle
NCI-H460 cells [10] = test: γ-H2AX immunofluorescence staining; format: cell-based, human; conditions: 10 µM, 24 h post-treatment
ctDNA = test: DNA binding affinity by isothermal titration calorimetry; parameters: species or system calf
[11] = tested on: β-glucosidase (from almonds); test: Enzymatic cleavage of the glycosidic linkage, UPLC/MS; format: in vitro ADME
Procedure, shortened: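 Test compound incubated with almond β-glucosidase (0.5 U mL⁻¹) in PBS pH 5.8 at 37 °C for up to 24 h. Enzyme-free controls were run in PBS pH 5.8 and pH 7.4. Release of the deglycosylated aglycone was followed over time by UPLC/MS peak tracking (retention time and m/z).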

[12] = tested on: NCI-H460 cancer cells and CCD-19Lu normal fibroblast cells; test: Comparative cellular uptake, cancer versus normal cells, ICP-MS; format: cell-based, human
NCI-H460 cells [13] = test: Intracellular oxidant level; format: cell-based, human; conditions: 10 µM, 24 h
[14] = tested on: NCI-H460 lung cancer xenografts; test: In vivo anti-tumor study; parameters: species or system nude mouse; conditions: 1a 25 mg kg^−1 i.v., 14 days
Procedure, shortened: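 Nude mice bearing NCI-H460 xenografts were randomised into groups (n = 6). Groups received test compound (25 mg kg⁻¹) or PBS vehicle i.v. for 14 days; cisplatin (1.5 mg kg⁻¹ i.v.) on a similar regimen served as positive control. Tumour volume was tracked. Dissected tumours were weighed and examined by H&E and Ki-67 immunohistochemistry. Data are given as mean ± standard error.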

[15] = biological target: guanine–cytosine (GC)-rich DNA; test: DNA binding affinity by ITC; conditions: read-out: KD (GC-rich DNA), one-site binding model, pH 7.4
calf thymus DNA (ctDNA) = test: UV-vis absorption titration with DNA; format: binding; conditions: complex 30 µM, Tris-HCl pH 7.4
[16] = Particle size by nanoparticle tracking analysis; format: physicochemical
[17] = tested on: NCI-H460 cells stably expressing mRFP-GFP-LC3; test: Live cell imaging of mRFP-GFP-tagged LC3; format: cell-based, human; conditions: 10 µM, 24 h
NCI-H460 cells [18] = test: Cellular uptake of platinum by ICP-MS; format: cell-based, human; conditions: for decrease in Pt levels in cells: 2 h treatment
[19] = tested on: different cancer cell lines; test: Anti-proliferative NBB assay, summary over several cancer cell lines; format: cell-based, human; conditions: for IC50: read-out: IC50 toward different cell lines, NCI-H460 lung, PLC liver and HCT116 colorectal carcinomas
[20] = Lipophilicity measurement; format: physicochemical; conditions: n-octanol / 0.9 % aqueous NaCl, 298 K
[21] = tested on: telomeric G-quadruplex (HTelo) DNA; test: UV-vis absorption titration with DNA; format: binding; conditions: at λmax of 345 nm
Aqueous solubility = format: physicochemical
NCI-H460 cells [22] = test: Subcellular distribution of platinum content by ICP-MS; format: cell-based, human; conditions: 24 h treatment
[23] = In vivo systemic toxicity; parameters: species or system nude mouse
Procedure, shortened: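 Tumour-bearing nude mice (n = 6) received test compound (25 mg kg⁻¹ i.v.) or PBS vehicle for 14 days. Body weight was tracked throughout. At day 14, major organs were harvested for H&E histology, and blood was analysed for ALT and creatinine.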

[24] = tested on: DNA duplex bearing cytosine–cytosine (CC) mismatched base pairs; test: DNA binding affinity by ITC

Molecule: N.N.[Cl][Pt][Cl] [Cisplatin, reference compound]
- IC50 [1]: 19.7 ± 1.6 µM
- IC50 (A2780 ovarian carcinoma): 8.9 ± 0.7 µM
- IC50 [2]: 30.8 ± 4.9 µM
- lysosomal integrity (NCI-H460 cells [3]): negligible damage to the cellular lysosomes
- level of LC3-II (LC3 (LC3-II)): dose-dependent increase
- IC50 [4]: 9.1 ± 1.2 µM
- IC50 [5]: 6.9 ± 0.5 µM
- late apoptosis (annexin V-positive and PI-positive) (NCI-H460 cells [6]): 87.2%
- increase in G2/M populations (NCI-H460 cells [7]; 24 h, versus vehicle): 53.7%
- IC50 [8]: 5.1 ± 0.4 µM
- decrease in red fluorescence of JC-1 (mitochondrial depolarization) (NCI-H460 cells [9]): 8.3%
- γ-H2AX foci in nuclei (NCI-H460 cells [10]): even more markedly increased

Molecule: [Pt(tpy)(C?CArOGlu)](CF3SO3) [Complex 1a]
- IC50 [1]: 23.8 ± 5.8 µM
- fold lower KD than 2 (ctDNA) (ctDNA; 1a versus 2): 27.5 fold
- Kd (ctDNA; read-out: KD (ctDNA), ITC, one-site binding model, pH 7.4): 0.48 µM
- IC50 (A2780 ovarian carcinoma): 8.7 ± 0.2 µM
- IC50 [2]: > 100 µM
- lysosomal integrity (NCI-H460 cells [3]): disruption of lysosomes
- level of LC3-II (LC3 (LC3-II)): increased levels
- conversion of 1a into 1d ([11]; buffer control without β-glu, PBS pH 5.8, 24 h): ca. 2%
- conversion of 1a into 1d ([11]; β-glu 0.5 U mL^−1, PBS pH 5.8, 37 °C, 24 h): more than 70%
- fold higher Pt accumulation in NCI-H460 than in CCD-19Lu cells [12]: 1.9 fold
- increment in DCF fluorescence intensity versus vehicle control (NCI-H460 cells [13]): ~1.2 fold
- immunohistochemical staining for Ki-67 in tumor specimens [14]: significant reduction
- Kd [15]: 74.1 µM
- bathochromic (red) shift of lowest-energy absorption band upon addition of ctDNA (calf thymus DNA (ctDNA)): 42 nm
- hypochromism upon addition of ctDNA (calf thymus DNA (ctDNA); lowest-energy absorption band): 16.8%
- IC50 [4]: 17.2 ± 1.2 µM
- average hydrodynamic diameter ([16]; RPMI 1640 cell culture medium containing 10% fetal bovine serum): 87.3 ± 4.6 nm
- average hydrodynamic diameter ([16]; aqueous solution containing 1% DMSO, 100 µM): 139.6 ± 2.5 nm
- IC50 [5]: 7.1 ± 0.3 µM
- necrotic cell death (annexin V-negative and PI-positive) (NCI-H460 cells [6]): 91%
- Pearson's colocalization coefficient of green and red LC3 puncta [17]: 0.64
- fold higher intracellular Pt level than 1b (NCI-H460 cells [18]; 10 µM, after 24 h): ca. 3.2 fold
- fold higher intracellular Pt level than 1c (NCI-H460 cells [18]; 10 µM, after 24 h): ~8 fold
- fold higher intracellular Pt level than 1d (NCI-H460 cells [18]; 10 µM, after 24 h): ~1.6 fold
- decrease in Pt levels in cells (NCI-H460 cells [18]; hypertonic sucrose (450 mM)): 27.4%
- decrease in Pt levels in cells (NCI-H460 cells [18]; incubation at 4 °C): 77.1%
- reduction in the cellular Pt level (upper figure) (NCI-H460 cells [18]; low temperature (4 °C) or inhibition of endocytosis): up to 80%
- decrease in Pt levels in cells (NCI-H460 cells [18]; nocodazole (50 µM)): 41.9%
- increase in G0/G1 populations (NCI-H460 cells [7]; 24 h, versus vehicle): 9.3%
- change in cell populations on prolonging treatment to 48 h (NCI-H460 cells [7]; 48 h compared with 24 h): no significant increase in cell populations
- fold higher anti-proliferative activity than 1b ([19]; most of the cancer cell lines, 72 h): 1.4- to 2.4 fold
- IC50 ([19]; 24 h post-treatment): > 100 µM
- IC50 ([19]; after 48 h): 54.6 to 74.5 µM
- IC50 [8]: 7.5 ± 0.6 µM
- lipophilicity (log P) [20]: −0.88
- decrease in red fluorescence of JC-1 (mitochondrial depolarization) (NCI-H460 cells [9]): ca. 21%
- hypochromism upon addition of HTelo DNA [21]: 19.6%
- solubility (water) (Aqueous solubility): 8600 µg/mL
- γ-H2AX foci in nuclei (NCI-H460 cells [10]): some significant fluorescent γ-H2AX foci
- Pt content in cytosolic fraction (NCI-H460 cells [22]): 55%
- Pt content in mitochondrial fraction (NCI-H460 cells [22]): 37%
- Pt content in nuclear fraction (NCI-H460 cells [22]): 9%
- histopathology of major organs (heart, liver, spleen, lungs and kidneys) ([23]; 25 mg kg^−1 i.v., after 14 days, H&E): No obvious histopathological lesion
- plasma level of alanine aminotransferase (ALT) ([23]; 25 mg kg^−1 i.v., day 14): comparable to those in the vehicle control
- plasma level of creatinine (CREA) ([23]; 25 mg kg^−1 i.v., day 14): comparable to those in the vehicle control
- death or weight loss of mice ([23]; throughout the 14-day treatment period): None of the mice died or displayed any sign of weight loss
- fold higher binding affinity than 2 (CC mismatched DNA) ([24]; 1a versus 2): 4.3 fold
- Kd ([24]; read-out: KD (CC mismatched DNA), ITC, one-site binding model, pH 7.4): 19.6 µM
